Experimental data from article PMC7699308 (Biochemistry, 2020).
Bridges are numbered along the chain shown (N, C = ends). Where no end group is shown, it is not given here.

Legend:
[1] = Ion mobility mass spectrometry, collision cross sections; type: physicochemical; settings: for CCS, 1^+2 ion: charge +2, 100 mM ammonium acetate pH 7.5
Method in brief: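 Lyophilized peptide dissolved in DMSO at 3.2 mM, held 24 hrs at room temperature, then diluted 100-fold in 100 mM ammonium acetate pH 7.5 and directly infused for ion-mobility MS. m/z 350-5000 calibrated with cesium iodide. CCS calibrated daily with polyethylene oxide and tryptic cytochrome c peptides. TWCCS N2→He derived from reduced mobilities in nitrogen using helium calibrant values. Triplicate runs on different days.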

[2] = Thioflavin T kinetic assay of amyloid formation; type: physicochemical; settings: 16 μM peptide, 32 μM ThT, pH 7.4, 25°C, one week (seven days)
Method in brief: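 HFIP peptide stocks, quantified by A280, were lyophilized 24 hrs and resuspended in 10 mM phosphate, 140 mM KCl, pH 7.4, with 32 μM thioflavin T. Peptide was 16 μM in the main assays and 100 μM in the supplementary set. Run at 25°C without shaking, triplicate wells. Fluorescence read at ex 450/em 485 nm every ten minutes. T50 is the time to half-maximal ThT fluorescence.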

[3] = Cytotoxicity dose response, statements of the text not split by assay; type: cell-based; settings: rat
[4] = monomer, TWCCS N2→He, triplicate on different days

Molecule | CCS, 2^+4 ion ([1]; dimer, charge +4, triplicate on different days) [Å^2] | CCS, 2^+5 ion, second conformation ([1]; dimer, charge +5, lower line of the two conformations, triplicate) [Å^2] | CCS, 1^+2 ion [1, 4] [Å^2] | CCS, 1^+3 ion ([1]; monomer, charge +3, TWCCS N2→He, triplicate on different days) [Å^2] | CCS, 1^+4 ion, second (compact) conformation ([1]; monomer, charge +4, lower line of the two conformations, triplicate) [Å^2] | Increase in ThT fluorescence over the time course of the study [2] | EC50 at 24 h [3] [µM]
CC[C@H](C)[C@H](NC(=O)[C@H](C)NC(=O)CNC(=O)[C@H](Cc1ccccc1)NC(=O)[C@H](CC(N)=O)NC(=O)[C@H](CC(N)=O)NC(=O)[C@H](CO)NC(=O)[C@H](CO)NC(=O)[C@H](Cc1c[nH]cn1)NC(=O)[C@@H](NC(=O)[C@H](CC(C)C)NC(=O)[C@H](Cc1ccccc1)NC(=O)[C@H](CC(N)=O)NC(=O)[C@H](C)NC(=O)[C@H](CC(C)C)NC(=O)[C@H](CCCNC(=N)N)NC(=O)[C@H](CCC(N)=O)NC(=O)[C@@H](NC(=O)[C@H](C)NC(=O)[C@@H]1CSSC[C@H](NC(=O)[C@@H](N)CCCCN)C(=O)N[C@@H](CC(N)=O)C(=O)N[C@@H]([C@@H](C)O)C(=O)N[C@@H](C)C(=O)N[C@@H]([C@@H](C)O)C(=O)N1)[C@@H](C)O)C(C)C)C(=O)N[C@@H](CC(C)C)C(=O)N[C@@H](CO)C(=O)N[C@@H](CO)C(=O)N[C@H](C(=O)N[C@@H](CC(N)=O)C(=O)N[C@H](C(=O)NCC(=O)N[C@@H](CO)C(=O)N[C@@H](CC(N)=O)C(=O)N[C@H](C(=O)N[C@@H](Cc1ccc(O)cc1)C(N)=O)[C@@H](C)O)C(C)C)[C@@H](C)O [hIAPP, human islet amyloid polypeptide] | 864.0 ± 9.9 | 863.0 ± 21.1 | 544.7 ± 4.6 | 551.1 ± 8.1 | 552.9 ± 12.2 | showed an increase in ThT fluorescence | 27 to 48.1
IAPPA25P S28P: an A25P S28P analog of IAPP (KCNTATCATQRLANFLVHSSNNFGPILPSTNVGSNTY; disulfide 2-7; not fully specified (C-terminus); ends not checked; UniProt P10997 34-70, looked up, variant A25P S28P) |  |  | 550.5 ± 3.8 |  |  | showed no increase in ThT fluorescence | 
